Screening results (PubChem)
MrgX1 antag – blocks BAM8-22 activation of human MrgX1 receptor; MRGX1-HEK293 calcium flux, Fluo-4, BAM8-22 antagonism; hits give low values; actives 1.3% (n = 310,000); B-score at 10 µM; Q96LB2; AID 588676;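 active means calcium-response B-score plate-corrected more than 3 library SD below zero, starting fluorescence within 5 deviations, no agonist response on first addition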;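 further: peak minus trough fluorescence over baseline after final BAM8-22 challenge near maximal dose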
Target sequence (Q96LB2 whole entry, looked up): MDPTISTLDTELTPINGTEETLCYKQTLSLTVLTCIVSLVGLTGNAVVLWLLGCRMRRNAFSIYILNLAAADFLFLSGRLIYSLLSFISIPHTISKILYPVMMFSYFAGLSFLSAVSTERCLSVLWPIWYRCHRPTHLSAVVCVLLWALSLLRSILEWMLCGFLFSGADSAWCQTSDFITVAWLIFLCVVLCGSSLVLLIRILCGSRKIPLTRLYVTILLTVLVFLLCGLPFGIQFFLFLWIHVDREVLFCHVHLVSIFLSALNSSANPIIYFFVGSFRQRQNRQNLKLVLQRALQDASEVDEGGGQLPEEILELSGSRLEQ
RGS4 inh – human RGS4 inhibition | P49798 | HEK293 M3R/RGS4 inducible, Fluo-4 calcium flux; hits give high values; triggered by carbachol at its EC20 | B-score at 10 µM | actives 0.45% (n = 310,000);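 active means B-score, a plate-corrected calcium signal, over three deviations above library mean, with baseline fluorescence within five deviations of library mean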;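 further: RGS4 expression induced by doxycycline in cells with stable M3 receptor; B-score is computed from the integrated fluorescence ratio over baseline after carbachol; higher B-score means a larger calcium signal and so more RGS4 inhibition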
Target sequence (P49798 whole entry, looked up): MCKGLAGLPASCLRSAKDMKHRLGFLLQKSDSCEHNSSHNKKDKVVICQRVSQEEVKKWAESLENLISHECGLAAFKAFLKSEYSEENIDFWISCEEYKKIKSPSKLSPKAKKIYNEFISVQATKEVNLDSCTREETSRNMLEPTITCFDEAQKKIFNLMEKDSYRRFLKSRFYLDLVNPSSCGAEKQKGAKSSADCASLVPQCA
MrgX1 agonist – agonists of human MrgX1 receptor | Q96LB2 | MrgX1-HEK293 cells, Fluo-4 calcium fluorescence, agonist mode; hits give high values | B-score at 10 µM | actives 0.44% (n = 310,000) | AID 588627;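 active means calcium response B-score plate-corrected fluorescence ratio at least 3 library SD, with starting fluorescence B-score inside 5 SD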
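System – MrgX1-expressing HEK293 cells · Incubation – cells plated overnight, dye loaded 0.5 h 37 °C, 0.5 h room temperature · Technique – kinetic Fluo-4 NW fluorescence of intracellular calcium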
RGS4 pot – potentiators or activators of RGS4. actives 0.92% (n = 310,000). B-score at 10 µM. HEK293 M3R/inducible RGS4, carbachol calcium flux Fluo4; hits give low values;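 active means B-score of the integrated calcium signal more than 4 SD below the library mean, with starting fluorescence not abnormally high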;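 further: negative B-score means reduced calcium response which marks RGS4 activation or potentiation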
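test system = M3R-expressing HEK293 line, RGS4 induced by doxycycline | probe or stimulus = carbachol at ECmax as muscarinic agonist stimulus | timing = dye loading 30 min 37 °C, buffer rest 30 min RT | signal = calcium dye Fluo4 fluorescence | evaluation = B score from integrated fluorescence ratio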
MrgX1 PAM – human MrgX1 positive allosteric modulation, primary screen; Q96LB2; MrgX1-HEK293, Fluo-4 calcium flux, FDSS; hits give high values; B-score at 10 µM; actives 0.63% (n = 310,000);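 active means plate-corrected calcium response at least 3 library SD above typical, normal starting fluorescence, not activating the receptor alone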;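 further: compound read alongside a low EC10 to EC30 dose of BAM8-22 agonist; peak minus trough fluorescence over baseline measured at the second addition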
Starred values were filed as active, the others as inactive; i = inactive; · = not tested or not shown. This is a sample that favours compounds with a hit; in the whole collection about 3.5% have one here.

SMILES	MrgX1 antag	RGS4 inh	MrgX1 agonist	RGS4 pot	MrgX1 PAM
O=C1c2ccccc2C(=O)C2OC12 (stereo not given)	i	22*	43*	i	i
CC(=O)Nc1ccc(S(=O)(=O)Nc2nc3ccccc3nc2Nc2cccc(O)c2)cc1	i	i	i	i	i
O=[N+]([O-])c1ccc(S(=O)(=O)N2CCN(C3CCN(Cc4ccccc4)CC3)CC2)cc1	i	i	i	-7.5*	i
COC(=O)CCc1c(C)c(C(=O)c2cc(F)c(F)c(F)c2F)c2ccccn12	i	i	i	i	i
O=C(COc1ccccc1F)NNC(=O)c1cccc(-n2cccc2)c1	-5*	i	i	i	i
CC(C)C(O)(C#CCN1CCCC1)c1ccccc1 (stereo not given)	i	i	i	-7.5*	i
O=Cc1ccc(N2N=C(c3ccccc3)CC2c2ccccc2)cc1 (stereo not given)	i	i	i	-10*	i
COC(=O)CCCC1=CC2=C(c3ccccc3)C(=O)C(C)(OC(=O)C3CCCC3)C(=O)C2=CN1C1CCCCC1 (stereo not given)	i	i	i	i	i
O=C(NNS(=O)(=O)c1ccc(Cl)cc1)c1cnn(-c2ccccc2)c1-n1cccc1	i	i	i	i	i
O=C(ON=C1CCN(S(=O)(=O)c2ccccc2)CC1)c1ccc(F)cc1	-6.1*	i	i	i	i
CCN(CC)CCCNC(=O)C1CCN(C(=O)c2cc3sccc3n2Cc2ccc(F)cc2)CC1	-6*	i	i	i	i
COc1cc(/C=C2\C(=N)N3N=C(C(C)C)SC3=NC2=O)ccc1OCCOc1ccc(NC(C)=O)cc1	i	i	i	i	14*
O=C(NCCCN1CCCC1)c1ccc2c(c1)N(Cc1cccc(Cl)c1)C(=O)c1ccccc1S2=O (stereo not given)	i	i	i	i	i
O=C(/C=C/c1ccccc1)OCCCN=C1NS(=O)(=O)c2ccccc21	i	i	i	i	i
COc1ccccc1C(=O)NNC1=C(C(=O)C(F)(F)F)CCC1	i	i	39*	i	i
COc1ccc(/C=C2\C(=O)ON=C2c2ccccc2)cc1	i	i	i	i	i
CCN(CC)CCSc1nc2ccccc2c(=S)n1-c1ccccc1	i	i	i	-8*	i
CCCOc1cc(CC(=O)NCc2ccco2)ccc1OC	i	i	i	i	i
O=C(Nc1ccncc1)c1ccc2c(c1)S(=O)(=O)c1ccccc1C2=O	i	i	i	i	i
CCOC(=O)C1=C(C)NC(=O)NC1c1ccc(-c2ccc(Cl)cc2)o1 (stereo not given)	i	i	i	i	i
Cc1ccc(C(=O)O)cc1-c1ccc(C=C2C(=O)c3ccccc3C2=O)o1	i	i	41*	i	i
Cc1ccccc1CC1(CO)CCCN(Cc2cn[nH]c2-c2ccccc2)C1 (stereo not given)	i	i	i	i	i
O=C(/C=C/c1c(Cl)cccc1Cl)NCCCn1ccnc1	i	i	i	i	i
C[C@@H]1CCC[C@]2(O[C@@H](CCO)C[C@@H](O)[C@@H]2O)O1	i	i	i	i	i
CC1=CC2=NC(=O)/C(=C/c3coc4ccc(Cl)cc4c3=O)C(=N)N2O1	i	i	i	-7.1*	i
SMILES	MrgX1 antag	RGS4 inh	MrgX1 agonist	RGS4 pot	MrgX1 PAM
CCOC(=O)C1(CCCc2ccccc2)CCN(C(=O)CN2CCOC2=O)CC1	i	i	i	i	7.3*
Cn1nc(C(F)(F)F)c(-c2ccc(Br)cc2)c1NC(=O)c1nccnc1C(=O)O	i	i	i	i	i
Nc1[nH]n2c(=O)cc(-c3ccccc3)nc2c1N=Nc1ccc2c(c1)OCO2	i	i	i	i	i
CCOc1ccc(NC(=O)CN(C)C(=O)CC(NC(=O)c2ccccc2)c2ccccc2)cc1OCC (stereo not given)	i	i	36*	i	i
COc1ccc2nc(C)cc(Nc3ccc(C)cc3)c2c1	i	i	i	i	i
CCOC(=O)c1c(C)[nH]c(C)c1S(=O)(=O)N(C)CC(=O)Nc1cccc(C)c1	i	i	i	i	i
Cc1ccc(O)c(NC(=O)c2ccc3c(c2)C(=O)N(Cc2ccco2)C3=O)c1	i	i	i	i	i
C#CCOCCOCCOCCNc1nc(N2CCN(C(=O)CCCCCCCCCCNC(=O)Cn3cc(CCCCCN)nn3)CC2)nc(N2CCN(C(=O)CCCCCCCCCCNC(=O)Cn3cc(C[C@@H](C)O)nn3)CC2)n1	-8.3*	·	i	·	i
CC(c1ccccc1)N1C(=O)c2ccc(C(=O)Nc3ccc(Br)cc3C(=O)O)cc2C1=O (stereo not given)	-11*	i	i	i	i
CCn1c(COc2ccc(C(C)C)cc2)nnc1SCC(=O)Nc1nccs1	-7.6*	i	i	i	i
COc1ccccc1CCC(=O)OCC(=O)Nc1cccc(S(=O)(=O)N2CCCCC2)c1	-4.7*	i	i	i	i
Cc1ccc(N2C(=O)N(CC(=O)N3CCOCC3)C(=O)C2C)cc1 (stereo not given)	i	i	i	i	i
CCOc1ccc(C(=O)NCC(=O)N2CCN(C/C=C/c3ccccc3)CC2)cc1OCC	i	i	i	-7.2*	i
CCOC(=O)c1cc2sc(C)cc2n1CC(=O)N(CC)CC	i	i	i	i	i
O=C(Cc1cccs1)NCc1cc(Cl)cc(Cl)c1	i	i	i	i	i
CCn1nnc(-c2ccccc2NC(=O)c2cnccn2)n1	i	i	i	i	i
CCOc1ccc(NCc2cccn2-c2nnc(N3CCC(C(=O)NCCCN4C(C)CCCC4C)CC3)s2)cc1 (stereo not given)	i	i	i	-7.6*	i
CS(=O)(=O)Cc1cc(N2CCCC2)nc(-c2ccccc2)n1	i	i	i	i	i
Cc1cccn2c(=O)c(C(=O)NC3CC(C)CC(C)(C)C3)c(O)nc12 (stereo not given)	i	i	i	-7.2*	i
O=C1c2ccccc2NC(c2cccc(Cl)c2)N1N=C1CCCCCC1 (stereo not given)	i	i	i	i	8.6*
COc1cccc(C2c3c(oc4ccc(Cl)cc4c3=O)C(=O)N2c2cc(C)on2)c1OC (stereo not given)	i	i	i	i	i
FC(F)(F)c1cc(CCN2C(=S)NC[C@@H]2CC2CCCCC2)cc(C(F)(F)F)c1	i	i	i	-9.8*	i
